hiPSC survival: hiPSC single-cell survival enhancement. ATPlite luminescence; 100% = ROCK inhibitor wells, 0% = DMSO. survival enhancement, % at 20 µM. 360,000 tested, 0.044% active; in the data active = survival enhancement above about 18%;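 note: cells exposed to compounds for 16 hours before the ATP read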
SENP1 FRET inh: SENP1 (human) catalytic domain inhibition; Q9P0U3; recombinant SENP1 catalytic domain, CyPet-SUMO1-YPet FRET cleavage; inhibition, % at 10 µM; 360,000 tested, 0.21% active;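 active = inhibition at least 30% at 10 µM, raw YFP signal under a set limit, fluorescence ratio 0.5 to 1.5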;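 note: 0% = enzyme with DMSO and 100% = no enzyme wells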
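Material: hSENP1 catalytic domain, recombinant; medium: Tris pH 8 with BME, BSA, NP40 and catalase; compound: single concentration of 10 µM compound, 0.5% DMSO final; technique: FRET read of cyan and yellow fluorescence; timing: 50 min enzyme reaction, room temperature, light-protected; reagent: SFCypet-SUMO1-SFYpet substrate at 25 nM; control set: no-enzyme low, enzyme-DMSO high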
ABCB6 inh MLPCN: inhibitors of human ABC transporter ABCB6. K562-ABCB6 porphyrin accumulation, flow cytometry, 1 h; active compounds read low. AID 602162. fluorescence ratio to DMSO, % at 10 µM. Q9NP58. 360,000 tested, 0.19% active;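 active = fluorescence ratio to DMSO below 75%, the collection mean minus 3 SD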;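 note: signal is porphyrin accumulated inside mitochondria; 100% equals median channel fluorescence of DMSO control wells; lower ratio means ABCB6 inhibition with less porphyrin fluorescence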
FAS-TE inh: blocks the thioesterase domain of human fatty acid synthase | inhibition, % at 15 µM | recombinant FAS-TE, OMFH fluorogenic substrate, fluorescence endpoint | P49327 | 360,000 tested, 0.67% active;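 active = compounds whose normalised, plate-corrected inhibition of enzyme fluorescence in the single-dose primary screen is 50% or more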;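 note: 0% = DMSO with enzyme and 100% = substrate without enzyme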
ABCB6 blocker 1: blocks the human ABCB6 transporter; ratio response (% of DMSO), % at 10 µM; K562-ABCB6 porphyrin accumulation, flow cytometry, 1 h; active compounds read low; 700 tested, under 10 active; shares compounds with ABCB6 inh MLPCN;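 active = repeat-averaged ratio response below 75% of DMSO, the collection mean minus 3 SD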;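 note: median porphyrin fluorescence at 575 nm with 488 nm excitation from mitochondria; lower ratio means less porphyrin signal so ABCB6 inhibition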
* marks the source's active call; other numbers are inactive results; nt = no result given. In the library only some 1.1% were active in any assay of this set; here they are far more common.

SMILES	hiPSC survival	SENP1 FRET inh	ABCB6 inh MLPCN	FAS-TE inh	ABCB6 blocker 1
O=S(=O)(NCC1CCCO1)c1cc(Cl)ccc1Br (stereo not drawn)	-1.0	0.4	24.0*	-7.2	100.0
COc1cccc(-c2cc(N3C(=O)Nc4ccccc4N3O)n[nH]2)c1	1.6	1.9	93.0	-8.1	nt
CC(C)NS(=O)(=O)c1ccc(CCC(=O)N2CCC(C(N)=O)CC2)cc1	1.2	-0.1	99.0	-2.6	nt
CC1C(=O)Nc2ccccc2N1C(=O)C1CC1 (stereo not drawn)	-2.1	-0.2	72.0*	-10.4	100.0
O=C(NC(=S)N1CCN(c2ccc(F)cc2)CC1)C12CC3CC(CC(C3)C1)C2	-1.0	0.2	99.0	6.9	nt
CCN1C(=O)[C@H]2[C@@H](c3ccc(-c4ccc(F)cc4)cc3)N[C@@](C)(C(=O)OC)[C@H]2C1=O	1.2	-2.4	101.0	-1.5	nt
COc1ccccc1NS(=O)(=O)c1ccc(NN=C2CCCC2)c([N+](=O)[O-])c1	0.7	0.0	94.0	31.6	nt
COc1ccc(CCNC(=O)CCS(=O)(=O)c2ccc3c(c2)NC(=O)CO3)cc1OC	-0.2	-0.8	106.0	-7.4	nt
COc1ccccc1Cn1nnc2c(=O)[nH]c(C3CCN(C(=O)c4ccccc4Cl)CC3)nc21	2.9	-2.0	99.0	0.6	100.0
COc1ccc(S(=O)(=O)N(C)c2ccc(C(=O)NCc3ccccn3)cc2)cc1OC	0.0	1.2	100.0	-1.3	nt
CCOc1cc(C(=O)N2CCN(C/C=C/c3ccccc3)CC2)cc(OCC)c1OCC	0.1	-1.0	67.0*	-7.7	100.0
CCCc1ccc(S(=O)(=O)N/N=C(/C)c2ccc3c(c2)OCO3)cc1	0.3	2.8	95.0	19.2	nt
CCOC(=O)C1CCCN(C(=O)c2ccc3ncsc3c2)C1 (stereo not drawn)	-1.5	2.3	90.0	-10.6	nt
O=C(c1ccccc1)C(C(=O)N1CCc2ccccc2C1)n1ccccc1=O (stereo not drawn)	0.7	0.6	73.0*	-2.4	98.0
O=C(NCCC(=O)N1CCN(c2ccc(F)cc2)CC1)c1ccco1	-0.6	1.2	100.0	-7.1	nt
CCN(CC)CC(O)CNc1ccnc2c(Cl)ccc(Cl)c12 (stereo not drawn)	-0.1	2.2	90.0	-6.6	nt
CCN(CC)S(=O)(=O)c1ccc(N2CCOCC2)c(NC(=O)c2ccc(F)cc2)c1	-2.2	1.1	103.0	1.2	nt
COc1ccc(N(C(=O)C(C)C)S(=O)(=O)c2ccc(Cl)cc2)cc1	2.8	3.9	48.0*	9.3	98.0
CCN1C(=O)CSc2ccc(C(=O)NCc3ccco3)cc21	0.8	-1.1	53.0*	-10.0	101.0
CCN(CC(=O)Nc1c(F)cccc1F)C(=O)c1ccc(C#N)cc1	-0.2	-0.4	70.0*	-2.6	99.0
COc1ccc(C(=O)NC(=S)NCc2ccco2)cc1	-0.2	-0.2	99.0	9.8	nt
Cn1c(CN2CCOCC2)c(C#N)c2ccccc21	-0.8	5.7	60.0*	-6.2	100.0
COc1ccc(C(=O)NC(=S)NCc2ccc(-c3nc4ccccc4o3)cc2)cc1OC	-1.1	-0.2	93.0	10.2	nt
CSCCC(NC(N)=O)C(=O)N(C)CC(=O)Nc1cc(C)ccc1C (stereo not drawn)	-3.1	-1.0	69.0*	-7.3	100.0
CC(C)CC(=O)Nc1nnc(S(=O)(=O)Nc2ccccc2)s1	-0.5	1.7	101.0	-3.2	nt
SMILES	hiPSC survival	SENP1 FRET inh	ABCB6 inh MLPCN	FAS-TE inh	ABCB6 blocker 1
Cc1ccnc(NS(=O)(=O)c2ccc(-n3cccn3)cc2)c1	-0.6	2.1	98.0	5.1	nt
OC(c1ccc(F)cc1)c1nc(/C=C/c2ccccc2)cs1 (stereo not drawn)	-2.6	3.7	61.0*	16.2	98.0
Cc1ccsc1CN(C)CC(=O)N(C)CC(=O)Nc1c(Cl)cccc1Cl	-1.3	1.1	102.0	-6.7	nt
N#CCSc1ccccc1NC(=O)CN1C(=O)C2CC=CCC2C1=O (stereo not drawn)	0.8	37.7	313.0	-21.0	nt
Cc1cccc(C(=O)OCC(=O)NCCCc2ccccc2)c1O	0.0	1.1	18.0*	9.2	100.0
CC1CCN(c2ccc3nnc(CCC(=O)NCCCOC(C)C)n3n2)CC1	0.2	0.3	99.0	-4.3	99.0
Cc1cc(N)n2nc(C)c(-c3ccc(Cl)cc3)c2n1	-1.1	0.5	99.0	9.3	nt
c1csc(CNc2ccn3nc(-c4ccc(OCCN5CCOCC5)cc4)cc3n2)c1	0.0	-4.6	106.0	5.3	nt
Nn1c(SCC(=O)Nc2nccs2)nnc1-c1cccnc1	-0.3	1.4	93.0	-4.6	nt
O=C(Nc1ccc(S(=O)(=O)N2CCOCC2)cc1)c1ccc2c(c1)S(=O)(=O)c1ccccc1C2=O	0.0	0.5	87.0	-3.7	nt
c1ccc(OCCNc2ccn3nc(-c4ccc(OCCN5CCOCC5)cc4)cc3n2)cc1	4.0	0.1	74.0*	6.2	100.0
COc1ccc([N+](=O)[O-])cc1NC(=O)C1CCCO1 (stereo not drawn)	0.3	2.4	71.0*	-4.2	101.0
COc1cccc2c1C(=O)c1c(O)c3c(c(O)c1C2=O)C[C@@](O)(C(=O)CO)C[C@@H]3OC1CC(N)C(O)C(C)O1 (stereo partly drawn)	-3.7	96.8	464.0	-77.6	nt
COc1ccc(-c2csc(/C(C#N)=C\c3ccc(O)c([N+](=O)[O-])c3)n2)cc1OC	0.4	14.2	97.0	-33.1	nt
O=C(Nc1nnc(-c2ccccc2)o1)c1cc(Cl)sc1Cl	-1.4	0.9	69.0*	-0.1	98.0
O=c1c2ccccc2c(-c2ccccc2)nn1-c1cc(Cl)ccc1[N+](=O)[O-]	4.3	1.9	73.0*	19.7	100.0
COc1ccccc1C(=O)COC(=O)/C(=C/c1ccccc1)NC(C)=O	-0.3	0.3	99.0	-0.8	nt
Cn1nc(-c2ccc(C(=O)N3CCN(CCO)CC3)cc2)c2ccccc2c1=O	6.3	3.7	72.0*	-10.4	97.0
CCCCCN(C(=O)CCC(=O)OCC(=O)NCCc1ccccc1)c1c(N)n(CCCC)c(=O)[nH]c1=O	-0.5	0.5	93.0	-1.5	99.0
Cc1ccc(S(=O)(=O)N(Cc2ccccc2)c2ccccc2C(=O)NCc2ccco2)cc1	-0.4	2.7	91.0	24.8	nt
O=C(C1=NN(c2ccccc2)C(=O)CC1)N1CCc2ccccc2C1	-0.4	-4.3	93.0	-5.0	nt
CCOC(=O)C1CCN(S(=O)(=O)c2ccc(Br)c(OCC)c2)CC1	-0.4	0.4	91.0	21.9	99.0
O=c1nc(-c2ccccc2)cc(C(F)(F)F)[nH]1	-1.5	3.1	97.0	-7.8	nt
CCOC(=O)N1CCN(S(=O)(=O)c2ccc(OC)c(C(=O)N3CCCCC3)c2)CC1	-0.4	1.0	101.0	-2.7	nt
Cc1cc(S(=O)(=O)Nc2ccc(C(=O)NC3CC3)cc2)ccc1F	1.0	-1.9	97.0	-8.4	nt
Cc1nn2c(N3CCN(C4CCCC4)CC3)cc(C(C)(C)C)nc2c1-c1ccccc1	0.9	1.0	57.0*	4.8	104.0

Source: PubChem
